{"source": "ChEMBL document CHEMBL3085728", "about": "“Conformational modifications of gB from herpes simplex virus type 1 analyzed by synthetic peptides” (J Med Chem, 2013)", "key": {"Human alphaherpesvirus 1 [1]": {"tested_on": "Human alphaherpesvirus 1", "assay": "Antiviral activity against Herpes simplex virus type 1 assessed as inhibition of viral entry into African green monkey Vero cells at 20 to 200 uM compound treated post viral titration for 30 mins measured 48 hrs post viral titration by plaque formation assay", "format": "functional, organism-based"}, "Vero": {"tested_on": "Vero", "assay": "Cytotoxicity against African green monkey Vero cells at 10 to 500 uM after 24 hrs by LDH assay", "format": "cell-based", "conditions": "chlorocebus sabaeus", "method_in_brief": "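Vero monolayers exposed to peptides at 10, 50, 100, 200, 250 and 500 μM for 24 h; viability read by lactate dehydrogenase release with a commercial cytotoxicity detection kit, compared against untreated cells.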"}, "Human alphaherpesvirus 1 [2]": {"tested_on": "Human alphaherpesvirus 1", "assay": "Antiviral activity against Herpes simplex virus type 1 assessed as inhibition of viral entry into African green monkey Vero cells at 100 uM compound preincubated with virus for 45 mins followed by viral titration measured 48 hrs post viral titration by plaque formation assay relative to control", "format": "functional", "conditions": "Human alphaherpesvirus 1, Vero"}, "Human alphaherpesvirus 1 [3]": {"tested_on": "Human alphaherpesvirus 1", "assay": "Antiviral activity against Herpes simplex virus type 1 assessed as inhibition of viral entry into African green monkey Vero cells compound co-treated with cells and viral inoculum for 45 mins measured after 48 hrs by plaque formation assay", "format": "functional, organism-based", "conditions": "Human alphaherpesvirus 1, Vero", "method_in_brief": "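Cotreatment: Vero cells exposed to peptide (10–200 μM, serum-free DMEM) together with serial dilutions of LacZ HSV-1 inoculum for 45 min at 37 °C. Nonpenetrated virus inactivated by pH 3.0 citrate, then 48 h at 37 °C in DMEM with CMC; X-gal staining, plaques counted. Triplicates; inhibition percentage vs no-peptide control.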"}}, "note": "pIC50: −log10 of the molar value. Calls of active or inactive are those of the source. The calls are words filed in the database; no cut-off is given here."}
{"substance": "H-YNHIQRHVNDMLGR-OH", "values": [{"measurement": "inhibition", "setting": "Human alphaherpesvirus 1 [1]", "value": "inactive"}, {"measurement": "Activity", "setting": "Vero", "value": "Non-toxic"}, {"measurement": "inhibition at 100 µM", "setting": "Human alphaherpesvirus 1 [2]", "value": 100, "unit": "%"}]}
{"substance": "H-YNHIQRHVNDMLGRVKKAWEE-OH", "values": [{"measurement": "Activity", "setting": "Vero", "value": "Non-toxic"}]}
{"substance": "H-FARLQFTYNHIQRHVRDMEGR-OH", "values": [{"measurement": "pIC50", "setting": "Human alphaherpesvirus 1 [3]", "value": 4.22}, {"measurement": "inhibition", "setting": "Human alphaherpesvirus 1 [1]", "value": "inactive"}, {"measurement": "Activity", "setting": "Vero", "value": "Non-toxic"}, {"measurement": "inhibition at 100 µM", "setting": "Human alphaherpesvirus 1 [2]", "value": 100, "unit": "%"}]}
